Test results published in ChEMBL document CHEMBL4428090, “Modeling, Synthesis, and Biological Evaluation of Potential Retinoid X Receptor (RXR)-Selective Agonists: Analogues of 4-[1-(3,5,5,8,8-Pentamethyl-5,6,7,8-tetrahydro-2-naphthyl)ethynyl]benzoic Acid (Bexarotene) and 6-(Ethyl(5,5,8,8-tetrahydronaphthalen-2-yl)amino)nicotinic Acid (NEt-TMN)” (J Med Chem, 2016).
The source made the active and inactive calls. The calls are words filed in the database; no cut-off is given here.

Key:
Retinoid X receptor = molecular target: T1, Retinoid X receptor (Homo sapiens, UniProt P28702+P48443+P19793); experiment: Agonist activity at human RXR binding domain and activation domain expressed in human HCT116 cells assessed as rexinoid activity incubated for 24 hrs by luciferase reporter gene based mammalian two-hybrid assay; assay type: cell-based
T1 sequence (P28702 whole entry): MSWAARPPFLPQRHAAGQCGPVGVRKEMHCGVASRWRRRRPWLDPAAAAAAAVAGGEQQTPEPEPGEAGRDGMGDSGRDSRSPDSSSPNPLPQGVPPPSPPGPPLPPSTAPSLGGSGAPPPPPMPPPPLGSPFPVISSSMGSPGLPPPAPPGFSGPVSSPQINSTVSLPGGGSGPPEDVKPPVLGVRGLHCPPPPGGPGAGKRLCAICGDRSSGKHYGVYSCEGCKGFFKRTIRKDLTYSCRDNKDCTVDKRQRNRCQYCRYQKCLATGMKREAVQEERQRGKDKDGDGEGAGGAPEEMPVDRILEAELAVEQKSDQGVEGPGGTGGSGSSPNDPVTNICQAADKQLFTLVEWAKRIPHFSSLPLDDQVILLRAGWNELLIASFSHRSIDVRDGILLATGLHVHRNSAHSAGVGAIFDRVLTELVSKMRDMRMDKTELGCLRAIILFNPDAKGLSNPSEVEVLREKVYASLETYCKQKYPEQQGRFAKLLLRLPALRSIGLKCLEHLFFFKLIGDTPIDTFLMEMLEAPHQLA
T1 sequence (P48443 whole entry): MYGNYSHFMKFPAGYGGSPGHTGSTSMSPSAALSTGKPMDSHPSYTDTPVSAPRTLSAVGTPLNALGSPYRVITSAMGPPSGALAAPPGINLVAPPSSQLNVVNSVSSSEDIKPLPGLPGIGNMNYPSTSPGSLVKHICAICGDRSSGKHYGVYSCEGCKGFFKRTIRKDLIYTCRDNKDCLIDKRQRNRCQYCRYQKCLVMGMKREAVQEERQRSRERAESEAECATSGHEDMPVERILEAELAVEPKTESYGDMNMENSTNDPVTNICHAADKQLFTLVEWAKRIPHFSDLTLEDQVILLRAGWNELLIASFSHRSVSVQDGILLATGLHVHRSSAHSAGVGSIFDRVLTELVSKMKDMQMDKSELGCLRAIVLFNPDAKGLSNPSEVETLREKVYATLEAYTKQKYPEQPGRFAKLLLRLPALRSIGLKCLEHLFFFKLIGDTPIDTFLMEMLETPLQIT
T1 sequence (P19793 whole entry): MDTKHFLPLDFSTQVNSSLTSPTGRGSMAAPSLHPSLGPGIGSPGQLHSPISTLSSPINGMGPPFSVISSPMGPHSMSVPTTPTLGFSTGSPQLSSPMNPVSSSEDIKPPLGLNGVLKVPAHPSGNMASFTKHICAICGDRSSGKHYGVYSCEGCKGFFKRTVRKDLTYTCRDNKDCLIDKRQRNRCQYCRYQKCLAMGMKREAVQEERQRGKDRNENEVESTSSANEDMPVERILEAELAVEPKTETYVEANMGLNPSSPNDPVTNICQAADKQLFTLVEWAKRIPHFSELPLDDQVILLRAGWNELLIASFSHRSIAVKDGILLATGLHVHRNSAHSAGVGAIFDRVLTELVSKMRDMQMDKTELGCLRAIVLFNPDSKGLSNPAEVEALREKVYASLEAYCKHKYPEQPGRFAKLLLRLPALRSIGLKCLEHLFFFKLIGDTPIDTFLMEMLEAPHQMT

[1] = molecular target: Retinoid X receptor (Homo sapiens) (UniProt P28702+P48443+P19793); experiment: Agonist activity at human RXR binding domain and activation domain expressed in human HCT116 cells assessed as rexinoid activity at 100 nM incubated for 24 hrs by luciferase reporter gene based mammalian two-hybrid assay relative to bexarotene; assay type: cell-based
How it was run: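 HCT-116 cells plated overnight (80,000/well, DMEM with 10% FBS), co-transfected for 24 h with human RXR binding-domain (bait) and activation-domain (prey) vectors, pFR-Luc Gal4 reporter and renilla control. Treated 24 h at 25, 100 or 1000 nM final; vehicle ethanol or DMSO 0.1%. Dual-luciferase read-out. Three independent assays in triplicate; bexarotene set to 100%.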

[2] = molecular target: T2, Retinoic acid receptor RXR-alpha (Homo sapiens) (UniProt P19793); experiment: Agonist activity at human RXRalpha expressed in human HCT116 cells assessed as increase in RXRE-mediated transcription at 100 nM incubated for 24 hrs by RXRE luciferase reporter gene assay relative to bexarotene; assay type: cell-based
T2 sequence (whole entry): T1 sequence (P19793 whole entry)
How it was run: (§1)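 HCT-116 cells (80,000/well) co-transfected for 24 h with 250 ng RXRE-luciferase reporter (DR1 element from the rat cellular retinol binding protein II gene), 25 ng pSG5-human RXRα and 20 ng renilla. Dosed 24 h at 25, 100 or 1000 nM final; ethanol or DMSO vehicle 0.1%. Dual-luciferase read-out. Three independent assays in triplicate; bexarotene = 100%.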

[3] = molecular target: T2, Retinoic acid receptor RXR-alpha (Homo sapiens); experiment: Agonist activity at human RXRalpha expressed in human HCT116 cells assessed as increase in RXRE-mediated transcription at 1000 nM incubated for 24 hrs by RXRE luciferase reporter gene assay relative to bexarotene; assay type: cell-based; how it was run: as §1
HuT78 = experiment: Inhibition of HDAC1 gene expression in human HUT78 cells at 100 nM incubated for 48 hrs by quantitative real-time PCR method; assay type: functional
How it was run: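 Hut78 cells resuspended in RPMI with 1% FBS, plated 750,000/well and dosed at 100 nM for 48 h. Total RNA extracted, 0.5 µg DNase-treated RNA reverse-transcribed, then qPCR for HDAC1. Quantified by ΔΔCt, normalized to GAPDH and relative to vehicle-treated cells (2^-ΔΔCt).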

[4] = Mutagenicity in Saccharomyces cerevisiae D7 assessed as induction of mutagenesis by measuring forward and reverse mutations up to 0.1 mg/mL; assay type: toxicity
[5] = molecular target: T2, Retinoic acid receptor RXR-alpha (Homo sapiens); experiment: Agonist activity at human RXRalpha expressed in human HCT116 cells assessed as increase in RXRE-mediated transcription incubated for 24 hrs by RXRE luciferase reporter gene assay; assay type: cell-based

EC50 (Retinoid X receptor)	Activity [1]	Activity [2]	Activity [3]	fold change (FC) ([1]; in the assay text read “relative to activity at 25 nM” for “relative to bexarotene”)	Activity [5]	Structure (SMILES)	inhibition (HuT78)	Activity [4]	inhibition at 0.1 µM (HuT78; HuT78, 48 h)
0.0079 µM	Active	16 to 32%	Active			CCN(c1ccc(C(=O)O)cc1)c1cc2c(cc1C)C(C)(C)CCC2(C)C		Non-Toxic	
0.0338 µM	Active	16 to 32%	Active			CCN(c1ccc(C(=O)O)c(F)c1)c1cc2c(cc1C)C(C)(C)CCC2(C)C		Non-Toxic	
0.0182 µM	135 to 146%	68 to 89%	20 to 43%			CCN(c1ncc(C(=O)O)cn1)c1cc2c(cc1C)C(C)(C)CCC2(C)C		Non-Toxic	28%

More lines, now with the values behind:

Structure (SMILES)	EC50 (Retinoid X receptor)	Activity [1]	Activity [2]	Activity [3]	fold change (FC) ([1]; in the assay text read “relative to activity at 25 nM” for “relative to bexarotene”)	Activity [5]	inhibition (HuT78)	Activity [4]	inhibition at 0.1 µM (HuT78; HuT78, 48 h)
CCN(c1ccc2c(c1)C(C)(C)CCC2(C)C)c1ccc(C(=O)O)cn1	0.0138 µM	135 to 146%	68 to 89%	20 to 43%			inactive	Non-Toxic	
CCN(c1ccc2c(c1)C(C)(C)CCC2(C)C)c1cnc(C(=O)O)cn1	0.3643 µM			20 to 43%	5 to 16	inactive		Non-Toxic	
